Drawing on ChEMBL document CHEMBL4251567 (Eur J Med Chem, 2018), this text covers Activity and viability for 4 molecules.

In assay [1] the target is T1, Histone deacetylase (Homo sapiens) (UniProt Q13547+O15379+Q9UBN7+Q92769+Q9UQL6+Q8WUI4+Q9BY41+Q96DB2+P56524+Q9UKV0+Q969S8). In words: Inhibition of HDAC in human HeLa-S3 cell lysates assessed as residual activity at 2 x 10^-4 M preincubated for 15 mins followed by HDAC-Glo substrate addition measured after 35 mins by fluorimetric method relative to control. It counts as protein assay. Put shortly: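 Lysate (1 μg total protein) in HDAC-Glo buffer was preincubated with inhibitor in DMSO for 15 min at room temperature. HDAC-Glo substrate/developer reagent was added and luminescence read after 35 min. Concentrations are final. Signal corrected for a no-lysate blank; % of DMSO control.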

In assay [2] the target is T1, Histone deacetylase (Homo sapiens). In words: Inhibition of HDAC in human HeLa-S3 cell lysates assessed as residual activity at 1 x 10^-4 M preincubated for 15 mins followed by HDAC-Glo substrate addition measured after 35 mins by […] relative to control. It counts as protein assay.
The subject of assay [3] is U-937. In words: Cytotoxicity against human U937 cells assessed as cell viability at 2 x 10^-6 M after 44 hrs by MTT assay relative to control. Type of assay: functional. Particulars: U-937, 44 h, read-out: Activity. A general note: Tetrazolium assays rely on reduction of a dye to a coloured formazan, in cell work by metabolically active cells.
Assay [4] concerns the target T1, Histone deacetylase (Homo sapiens). In words: Inhibition of HDAC in human HeLa-S3 cell lysates assessed as residual activity at 2.5 x 10^-5 M preincubated for 15 mins followed by HDAC-Glo substrate addition measured after 35 mins by […] relative to control. Type of assay: protein assay.
The test system of assay [5] is U-937. In words: Cytotoxicity against human U937 cells assessed as cell viability at 8 x 10^-6 M after 44 hrs by MTT assay relative to control. It counts as functional. Particulars: U-937, 44 h, read-out: Activity.
The subject of another assay is Jurkat. In words: Cytotoxicity against human Jurkat cells assessed as cell viability at 10 uM after 44 hrs by MTT assay relative to control. As to conditions: read-out: Activity. Type of assay: functional.
The test system of assay [6] is U-937. In words: Cytotoxicity against human U937 cells assessed as cell viability at 4 x 10^-6 M after 44 hrs by MTT assay relative to control. It counts as functional. Particulars: U-937, 44 h, read-out: Activity.
The target of assay [7] is T2, Protein deacetylase HDAC6 (Homo sapiens) (UniProt Q9UBN7).
T2 sequence (whole entry): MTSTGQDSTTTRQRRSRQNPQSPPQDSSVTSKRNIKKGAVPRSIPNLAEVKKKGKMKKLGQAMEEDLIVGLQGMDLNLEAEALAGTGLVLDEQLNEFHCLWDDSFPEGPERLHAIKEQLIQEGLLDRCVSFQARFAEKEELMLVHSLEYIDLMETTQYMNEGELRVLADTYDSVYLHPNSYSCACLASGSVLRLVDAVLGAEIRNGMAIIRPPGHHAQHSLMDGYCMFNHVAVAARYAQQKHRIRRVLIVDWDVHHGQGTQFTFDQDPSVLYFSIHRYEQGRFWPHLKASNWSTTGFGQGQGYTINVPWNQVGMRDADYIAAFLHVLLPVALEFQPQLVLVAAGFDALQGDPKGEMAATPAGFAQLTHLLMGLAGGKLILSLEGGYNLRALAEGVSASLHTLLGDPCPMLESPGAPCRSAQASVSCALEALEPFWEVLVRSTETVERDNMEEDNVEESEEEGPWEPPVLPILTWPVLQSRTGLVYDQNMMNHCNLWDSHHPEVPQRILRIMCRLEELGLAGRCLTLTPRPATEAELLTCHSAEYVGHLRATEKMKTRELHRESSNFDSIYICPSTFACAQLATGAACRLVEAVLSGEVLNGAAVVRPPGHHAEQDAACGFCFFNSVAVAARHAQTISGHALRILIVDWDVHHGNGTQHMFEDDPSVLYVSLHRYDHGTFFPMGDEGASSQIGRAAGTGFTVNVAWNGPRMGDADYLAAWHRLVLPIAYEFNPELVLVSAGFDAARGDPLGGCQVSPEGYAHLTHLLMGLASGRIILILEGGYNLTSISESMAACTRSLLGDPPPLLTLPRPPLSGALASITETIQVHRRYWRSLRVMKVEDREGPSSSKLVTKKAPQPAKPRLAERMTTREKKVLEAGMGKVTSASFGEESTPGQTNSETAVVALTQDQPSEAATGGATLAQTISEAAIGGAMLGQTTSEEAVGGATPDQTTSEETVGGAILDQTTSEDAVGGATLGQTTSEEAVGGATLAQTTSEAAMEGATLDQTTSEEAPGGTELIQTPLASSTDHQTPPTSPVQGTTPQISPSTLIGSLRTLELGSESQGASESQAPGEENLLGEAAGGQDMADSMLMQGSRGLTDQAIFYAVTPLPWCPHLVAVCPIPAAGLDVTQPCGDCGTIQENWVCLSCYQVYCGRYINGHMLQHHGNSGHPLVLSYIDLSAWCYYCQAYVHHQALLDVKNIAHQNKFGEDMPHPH
As to the kind of experiment: Inhibition of HDAC6 in human HeLa-S3 cell lysates assessed as remaining activity at 1.25 uM preincubated for 15 mins followed by HDAC-Glo substrate addition measured after 30 to 40 mins by […] relative to control. Put shortly: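 HDAC6 captured on an anti-HDAC6 antibody-coated plate (2 μg/mL, pH 9.4 carbonate buffer, milk-blocked). HeLa-S3 lysate loaded at 1 mg/mL, 1 h at 4 °C, then washed. 15 min RT preincubation with inhibitor in DMSO; HDAC-Glo reagent added, luminescence read at 30-40 min. Concentrations are final. Background = no-antibody well; values are % activity versus DMSO control.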

In assay [8] the target is T1, Histone deacetylase (Homo sapiens). In words: Inhibition of HDAC in human HeLa-S3 cell lysates assessed as residual activity at 3 x 10^-6 M preincubated for 15 mins followed by HDAC-Glo substrate addition measured after 35 mins by […] relative to control. It counts as protein assay.
In assay [9] the target is T3, Histone deacetylase 8 (Homo sapiens) (UniProt Q9BY41).
T3 sequence (whole entry): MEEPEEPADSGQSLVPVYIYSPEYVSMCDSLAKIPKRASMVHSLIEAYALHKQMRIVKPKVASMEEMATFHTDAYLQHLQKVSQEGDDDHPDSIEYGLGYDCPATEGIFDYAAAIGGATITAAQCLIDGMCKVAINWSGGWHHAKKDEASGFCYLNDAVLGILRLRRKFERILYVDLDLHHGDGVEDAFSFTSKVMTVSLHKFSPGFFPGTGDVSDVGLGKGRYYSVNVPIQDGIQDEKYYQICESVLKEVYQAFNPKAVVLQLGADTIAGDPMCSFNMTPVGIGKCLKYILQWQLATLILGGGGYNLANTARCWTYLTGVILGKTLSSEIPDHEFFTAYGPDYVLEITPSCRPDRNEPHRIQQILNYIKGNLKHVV
As to the kind of experiment: Inhibition of human recombinant full-length C-terminal His-tagged HDAC8 expressed in baculovirus infected Sf9 insect cell assessed as remaining activity at 4 x 10^-7 M preincubated for 15 mins followed by HDAC-Glo substrate addition measured after 30 mins by fluorimetric method rel;ative to control. Put shortly:
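Recombinant HDAC8 (75 ng) preincubated 15 min at RT with inhibitor in DMSO in HDAC-Glo buffer. HDAC-Glo reagent added and luminescence read 30 min later. Background taken from a reaction without enzyme; activity as % of DMSO control.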

With `O=C(CCC(CCCC(=O)Nc1ccccc1)Cc1ccccc1)NO` (racemic), the Activity came to 19% in assay [1], 35% in assay [2] and 74% in assay [4]. For the same molecule, in the assay on U-937 [3], the viability at 2 µM is 80%. Moreover, the viability at 8 µM with U-937 [5] turned out to be 80%. Moreover, the viability at 10 µM in the assay with Jurkat is 97%. Also, in the assay with U-937 [6], the viability at 4 µM came to 74%.

For `CCCCCCC(CCCC(=O)Nc1ccccc1)CCC(=O)NO` (stereo not drawn), the Activity in assay [1] was 21%; in assay [2], 35%; in assay [4] it was 73%; in [7], 21%. For the same molecule, in the assay on U-937 [3], the viability at 2 µM was 106%. Besides, the viability at 8 µM with U-937 [5] amounted to 102%. In the assay with Jurkat, the viability at 10 µM was 39%. Besides, the viability at 4 µM with U-937 [6] was determined as 108%.

Turning to `CCC(CCCC(=O)Nc1ccccc1)CCC(=O)NO` (stereo not drawn), the Activity in assay [8] worked out at 92%; in [9], 25%.

Take `O=C(CC[C@H](CCCC(=O)Nc1ccccc1)Cc1ccccc1)NO`: the Activity in assay [9] came out at 28%.
